Results reported in ChEMBL document CHEMBL1926567, “Triterpenoids as inhibitors of erythrocytic and liver stages of Plasmodium infections” (Bioorg Med Chem, 2011).
The source made the active and inactive calls. No cut-off for these calls is given here.

Columns and labels:
Plasmodium berghei [1] = assay: Antimalarial activity against transgenic Plasmodium berghei expressing PbGFP-Luc-con infected in human HuH7 cells assessed as reduction of parasite invasion at 15 uM by luciferase based assay; type: functional, organism-based; settings: Huh-7
Plasmodium berghei [2] = assay: Antimalarial activity against transgenic Plasmodium berghei expressing PbGFP-Luc-con infected in human HuH7 cells assessed as reduction of parasite motility at 15 uM by luciferase based assay; type: functional, organism-based; settings: Huh-7
Plasmodium berghei [3] = assay: Antimalarial activity against liver stage of transgenic Plasmodium berghei expressing PbGFP-Luc-con infected in human HuH7 cells at 1 to 15 uM after 48 hrs by bioluminescence method; type: functional, organism-based; settings: Huh-7
In short: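 Huh-7 human hepatoma cells (12×10^3/well) seeded the day before; compounds at 1, 5 and 15 uM added 1 h before sporozoites of luciferase-expressing P. berghei PbGFP-Luc_con, freshly dissected from infected female Anopheles stephensi salivary glands. Plates centrifuged 1700g for 5 min after sporozoite addition. Luminescence read 48 h post-infection versus DMSO controls. Primaquine positive control; three independent measurements.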

Plasmodium berghei [4] = assay: Antimalarial activity against transgenic Plasmodium berghei expressing PbGFP-Luc-con infected in human HuH7 cells assessed as reduction of intracellular liver stage development at 15 uM by luciferase based assay; type: functional, organism-based; settings: Huh-7
Hepatocyte = assay: Cytotoxicity against mouse primary hepatocytes at 15 uM after 24 hrs by alamar blue fluorescence assay; type: cell-based
In short: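 Mouse primary hepatocytes incubated with compounds for 24 h, then with AlamarBlue-containing medium for 1 h before fluorescence reading. Signal normalized to cells treated with 500 μM H2O2 as positive control and compared with a DMSO control at the amount present in the highest drug concentration.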

[5] = Selectivity index, ratio of IC50 for human MCF7 cells to IC50 for chloroquine-sensitive Plasmodium falciparum 3D7; type: toxicity, cell-based; settings: read-out: Ratio IC50
In short: (§1)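 MCF-7 cells were grown in RPMI 1640 with 10% heat-inactivated horse serum and 2 mM L-glutamine. Cells (2×10^4 per well) were exposed to increasing compound concentrations for 24 h at 37 °C, then given MTT for 4 h and SDS overnight; OD read at 550 nm (ref 630 nm). Growth-inhibition IC50 from three experiments.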

Plasmodium falciparum [6] = assay: Antimalarial activity against chloroquine-resistant Plasmodium falciparum Dd2 infected in erythrocytes after 48 hrs by SYBR green 1-based fluorescence assay; type: functional, organism-based; settings: Dd2, 48 h
In short: (§2)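 P. falciparum (3D7 or Dd2) grown in fresh human erythrocytes in RPMI 1640 with 25 mM HEPES, 6.8 mM hypoxanthine and 10% AlbuMAX II, at 37 °C under 5% O2, 3–5% CO2 and N2. Ring-stage cultures at 1% parasitaemia and 2% haematocrit were exposed in duplicate to 0.156–100 µg/mL (from DMSO stocks) for 48 h at 37 °C. SYBR Green I lysis buffer was then added for 1 h in the dark; fluorescence read at ex 485/em 535 nm. IC50 is the mean of three independent experiments.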

Plasmodium falciparum [7] = assay: Antimalarial activity against chloroquine-sensitive Plasmodium falciparum 3D7 infected in erythrocytes after 48 hrs by SYBR green 1-based fluorescence assay; type: functional, organism-based; settings: 3D7, 48 h; in short: as §2
Huh-7 = assay: Cytotoxicity against human HuH7 cells at 15 uM by alamar blue fluorescence assay; type: cell-based; settings: huh-7, 15 µM
In short: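 Huh-7 cells cultured in RPMI 1640 with 10% FCS and 10 mM HEPES pH 7 at 37 °C, 5% CO2. Cells seeded the day before, exposed to compounds (1, 5, 15 uM) and infected in parallel with the liver-stage assay. Viability read as AlamarBlue fluorescence (cell confluency), compared with DMSO controls; three independent measurements.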

MCF7 = assay: Cytotoxicity against human MCF7 cells after 24 hrs by MTT assay; type: cell-based; settings: MCF7, 24 h
In short: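 MCF-7 cells grown in RPMI 1640 with 10% heat-inactivated horse serum and 2 mM L-glutamine at 37 °C, 5% CO2. 2×10^4 cells/well exposed to increasing compound concentrations for 24 h. MTT added for 4 h, then 10% SDS overnight; OD at 550 nm (reference 630 nm). Percent growth inhibition calculated relative to cell and medium controls; IC50 given as mean ± SD of three experiments.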

[8] = Selectivity index, ratio of IC50 for human MCF7 cells to IC50 for chloroquine-resistant Plasmodium falciparum Dd2; type: toxicity, cell-based; settings: read-out: Ratio IC50; in short: as §1
Plasmodium falciparum [9] = assay: Ratio of balsaminol-F IC50 to compound IC50 for chloroquine-resistant Plasmodium falciparum Dd2; type: functional
Plasmodium falciparum [10] = assay: Ratio of balsaminol-F IC50 to compound IC50 for chloroquine-sensitive Plasmodium falciparum 3D7; type: functional

CC(C)=C[C@H](O)C[C@@H](C)[C@H]1CC[C@@]2(C)[C@@H]3[C@@H](O)C=C4[C@@H](CC[C@H](O)C4(C)C)[C@]3(C)CC[C@]12C (relative stereo) [BALSAMINOL F]
Activity (Plasmodium berghei [1]): inactive
Activity (Plasmodium berghei [2]): inactive
Activity (Plasmodium berghei [3]): Active
Activity (Plasmodium berghei [4]): Active
Activity (Hepatocyte): Toxic
selectivity ratio [5]: 1.5
IC50 (Plasmodium falciparum [6]): 20 µM
IC50 (Plasmodium falciparum [7]): 18 µM
Activity (Huh-7): Toxic
IC50 (MCF7): 27.3 µM
selectivity ratio [8]: 1.4

CC(C)=C[C@H](O)C[C@@H](C)[C@H]1CC[C@@]2(C)[C@@H]3[C@@H](O[C@@H]4O[C@H](CO)[C@@H](O)[C@@H](O)[C@H]4O)C=C4[C@@H](CC[C@H](O)C4(C)C)[C@]3(C)CC[C@]12C (relative stereo) [BALSAMINOSIDE B]
Activity (Plasmodium berghei [1]): inactive
Activity (Plasmodium berghei [2]): inactive
Activity (Plasmodium berghei [3]): Active
Activity (Plasmodium berghei [4]): Active
Activity (Hepatocyte): Toxic
selectivity ratio [5]: 4.8
IC50 (Plasmodium falciparum [6]): 6.3 µM
IC50 (Plasmodium falciparum [7]): 2.9 µM
Activity (Huh-7): Toxic
IC50 (MCF7): 14.2 µM
selectivity ratio [8]: 2.3

CC(C)=C[C@H](O)C[C@@H](C)[C@H]1CC[C@@]2(C)[C@@H]3[C@@H](O[C@@H]4O[C@H](CO)[C@@H](O)[C@H](O)[C@H]4O)C=C4[C@@H](CC[C@H](O)C4(C)C)[C@]3(C)CC[C@]12C [BALSAMINOSIDE C]
Activity (Plasmodium berghei [3]): Active
selectivity ratio [5]: 7
IC50 (Plasmodium falciparum [6]): 7.2 µM
IC50 (Plasmodium falciparum [7]): 3.4 µM
IC50 (MCF7): 23.9 µM
selectivity ratio [8]: 3.3

CO[C@H]1C=C2[C@@H](CC[C@H](O)C2(C)C)[C@]2(C)CC[C@]3(C)[C@@H]([C@H](C)CC(C=C(C)C)O[C@@H]4O[C@H](CO)[C@@H](O)[C@H](O)[C@H]4O)CC[C@@]3(C)[C@H]12 (some centres not stated) [KUGUAGLYCOSIDE A]
selectivity ratio [5]: 3.5
IC50 (Plasmodium falciparum [6]): 4.7 µM
IC50 (Plasmodium falciparum [7]): 3.9 µM
IC50 (MCF7): 13.5 µM
selectivity ratio [8]: 2.9

CC(=O)O[C@H]1C=C2[C@@H](CC[C@H](OC(C)=O)C2(C)C)[C@]2(C)CC[C@]3(C)[C@@H]([C@H](C)C[C@H](C=C(C)C)OC(C)=O)CC[C@@]3(C)[C@H]12 [TRIACETYLBALSAMINOL F]
Activity (Plasmodium berghei [1]): inactive
Activity (Plasmodium berghei [2]): inactive
Activity (Plasmodium berghei [3]): Active
Activity (Plasmodium berghei [4]): Active
Activity (Hepatocyte): Non-toxic
selectivity ratio [5]: > 162
IC50 (Plasmodium falciparum [6]): 0.4 µM
IC50 (Plasmodium falciparum [7]): 0.8 µM
Ratio IC50 (Plasmodium falciparum [9]): 50
Activity (Huh-7): Non-toxic
Ratio IC50 (Plasmodium falciparum [10]): 22.5
IC50 (MCF7): > 133 µM
selectivity ratio [8]: > 343

CC(C)=C[C@@H](C[C@@H](C)[C@H]1CC[C@@]2(C)[C@@H]3[C@@H](OC(=O)c4ccccc4)C=C4[C@@H](CC[C@H](OC(=O)c5ccccc5)C4(C)C)[C@]3(C)CC[C@]12C)OC(=O)c1ccccc1 [TRIBENZOYLBALSAMINOL F]
Activity (Plasmodium berghei [3]): Active
selectivity ratio [5]: > 2.3
IC50 (Plasmodium falciparum [6]): 68.4 µM
IC50 (Plasmodium falciparum [7]): 57.3 µM
IC50 (MCF7): > 133 µM
selectivity ratio [8]: > 2
